Published values gathered from unrelated publications.
Compare with care: the assays were run in different laboratories.
Target: Serine/threonine-protein kinase tousled-like 1 (TLK1, Homo sapiens, UniProt Q9UKI8)
Sequence (Q9UKI8 1-766, as in one of the studies): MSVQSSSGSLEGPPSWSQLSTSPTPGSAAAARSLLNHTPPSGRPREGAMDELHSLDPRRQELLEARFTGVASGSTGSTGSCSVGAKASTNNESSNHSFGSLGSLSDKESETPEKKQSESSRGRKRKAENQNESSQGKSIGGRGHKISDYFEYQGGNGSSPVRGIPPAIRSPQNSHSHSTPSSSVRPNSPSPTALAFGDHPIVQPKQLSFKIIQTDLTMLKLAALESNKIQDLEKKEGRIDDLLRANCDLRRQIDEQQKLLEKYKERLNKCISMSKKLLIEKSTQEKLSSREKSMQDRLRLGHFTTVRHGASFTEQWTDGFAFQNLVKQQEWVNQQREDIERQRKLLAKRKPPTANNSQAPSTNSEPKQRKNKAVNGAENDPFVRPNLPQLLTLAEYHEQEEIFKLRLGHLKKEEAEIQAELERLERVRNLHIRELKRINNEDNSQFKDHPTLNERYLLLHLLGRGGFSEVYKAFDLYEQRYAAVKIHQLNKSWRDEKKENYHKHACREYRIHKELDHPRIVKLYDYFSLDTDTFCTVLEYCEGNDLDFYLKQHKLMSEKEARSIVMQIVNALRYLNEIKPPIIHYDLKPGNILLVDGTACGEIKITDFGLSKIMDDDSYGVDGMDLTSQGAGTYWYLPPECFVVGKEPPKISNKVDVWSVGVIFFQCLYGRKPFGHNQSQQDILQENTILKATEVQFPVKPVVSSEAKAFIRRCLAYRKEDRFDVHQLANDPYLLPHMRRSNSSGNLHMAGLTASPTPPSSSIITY

Structure (SMILES) | test | conditions | measurement | result
Cc1cnc(NC2CCOCC2)nc1-n1cnc(C(=O)NC(CN)c2cc(F)cc(Cl)c2)c1 (stereo not shown) | enzyme activity, inhibitor, radiometric | 1 µM | remaining activity | 99%
C[C@H](c1ccnc(Nc2nc3ccc(-c4cc(N(C)C)ncn4)cc3[nH]2)c1)N1CCN(C(=O)CC(F)(F)F)CC1 | cell-free assay, competition with immobilised ligand | 0.1 µM | remaining binding | 76%
Nc1ncnc2occ(-c3ccc(NC(=O)Nc4cc(C(F)(F)F)ccc4F)cc3)c12 | cell-free assay, inhibitor | 20 µM | remaining signal | 39%
Cc1sc(C(=O)NC2COC2)cc1-n1cc(NC(=O)Nc2c(F)cccc2Cl)cn1 | enzyme activity, inhibitor | 10 µM | remaining activity | 105%
CN1CC(Oc2cnc(C#N)cc2-c2ccn3nc(NC(=O)C4CC4)cc3c2)C1 | enzyme activity, inhibitor | 1 µM | inhibition | -13%
Cc1ccc(C(=O)Nc2ccc(CN3CCN(C)CC3)c(C(F)(F)F)c2)cc1C#Cc1cnc2cccnn12 | enzyme activity, inhibitor | 23.5 nM | remaining activity | 100%
CC(C)(O)[C@H]1CC[C@H](Nc2ccc3ncc(-c4cccc(C(F)(F)F)c4)n3n2)CC1 | enzyme activity, inhibitor | 1 µM | remaining activity | 94.2%
COc1cc(/C=C/C(=O)CC(=O)/C=C/c2ccc(O)c(OC)c2)ccc1O | enzyme activity, inhibitor | 1 µM | activity vs control | 128%
Cc1ccc(NC(=O)c2ccc(C)c(C(F)(F)F)c2)cc1C#Cc1nn(C2CCC(O)CC2)c2ncnc(N)c12 (stereo not shown) | cell-free assay | 10 µM | remaining signal | 95%
C[C@@H](c1cccc(C#N)c1)n1cc(Cl)cc(C(N)=O)c1=N | cell-free assay, competition with immobilised ligand | 1 µM | remaining binding | 100%
O=C(Nc1cnn(-c2csc(C(=O)NC3COC3)c2)c1)Nc1c(F)cccc1Cl | enzyme activity, inhibitor | 5 µM | remaining activity | 53.4%
CC(C)(C)c1nc2c(s1)c1nc(N)ncc1c1ccc(NS(=O)(=O)c3c(F)cccc3F)c(F)c12 | enzyme activity, inhibitor, radiometric | 1 µM | remaining activity | 92%
COc1cc(Nc2cnc(C#N)c(O[C@H](C)CN(C)C)n2)ncc1-c1cnn(C)c1 | enzyme activity, inhibitor, radiometric | 10 µM | remaining activity | 93%
CC(C)(C)c1nc(-c2cccc(NS(=O)(=O)c3c(F)cccc3F)c2F)c(-c2ccnc(N)n2)s1 | enzyme activity, inhibitor, radiometric | 1 µM | remaining activity | 108%
Cc1cc(NC(=O)c2cccc3cc(-c4cccc5[nH]nc(N)c45)ccc23)ccc1F | enzyme activity, inhibitor | 0.1 µM | activity vs control | 88%
O=C(N1CCS(=O)(=O)CC1)N1C[C@H](c2ccc(OC(F)(F)F)cc2)C[C@H](c2nc(C3CC3)no2)C1 | cell-free assay, competition with immobilised ligand | 1 µM | remaining binding | 94%
Cc1ccc(C(=O)NCc2ccsc2)cc1C#Cc1cn(C(C)C)c2ncnc(N)c12 | enzyme activity, inhibitor | 1 µM | activity vs control | 80%
COc1ccc2c(O[C@@H]3C[C@H]4C(=O)N[C@]5(C(=O)O)CC5/C=C\CCCCC[C@H](NC(=O)OC5CCCC5)C(=O)N4C3)cc(-c3csc(NC(=O)C(C)C)n3)nc2c1C (stereo partly shown) | cell-free assay, competition with immobilised ligand | 1 µM | remaining binding | 100%
COc1cc(Cl)c(C(=O)N[C@@H](CN[C@H]2CC[C@@H](N)CC2)Cc2ccc(C#N)cc2)cc1-c1ccc(CN[C@H](C)c2ccc(C)cc2)o1 | enzyme activity, inhibitor | 1 µM | remaining activity | 94%
